# Published values pooled from the literature.
# Target: Mitogen-activated protein kinase kinase kinase 11 (MAP3K11, Homo sapiens, UniProt Q16584)
SMILES,read-out,mode,method,concentration,measurement,value
CC(C)S(=O)(=O)c1ccc2nccc(Nc3ccc4sc(C5CCCC5)nc4c3)c2c1,enzyme activity,inhibitor,,1 µM,activity vs control,98%
C=CC(=O)N1CCC([C@@H]2CCNc3c(C(N)=O)c(-c4ccc(Oc5ccccc5)cc4)nn32)CC1,enzyme activity,inhibitor,,1 µM,inhibition,0%
C#Cc1cc(-c2cc(Nc3nc(N[C@@H](C)c4ccc(F)cn4)ncc3Cl)n[nH]2)ccc1C=O,enzyme activity,inhibitor,,0.2 µM,inhibition,72.5%
CCCCC(=O)Nc1ccc(-c2ccc3ncn(CCC)c(=O)c3c2)cn1,binding,,competition with immobilised ligand,0.5 µM,remaining binding,82%
COc1ccc2[nH]c3c4[nH]c5ccc(OC)cc5c4c4c(c3c2c1)C(=O)NC4=O,binding,,,1 µM,remaining binding,5.6%
C1=C/COCc2cc(ccc2OCCN2CCCC2)Nc2nccc(n2)-c2cccc(c2)COC/1,cell-free assay,,,0.1 µM,remaining signal,100%
C=CC(=O)N1CCC[C@@H](n2nc(-c3ccc(Oc4ccccc4)cc3)c3c(N)ncnc32)C1,enzyme activity,inhibitor,,1 µM,inhibition,0%
CN1CCN(C(=O)c2ccc(NC(=O)Nc3ccc(N(C)c4ccnc(Nc5ccc(CS(C)(=O)=O)cc5)n4)cc3)cc2)CC1,binding,,,1 µM,remaining binding,91%
